Calls of active or inactive are those of the source. The rule behind the calls is not given here.
Tests used:
LNCaP = test: Induction of apoptosis in human LNCAP cells assessed as increase in caspase 3/7 activation at 20 ug/ml after 24 hrs by Western blotting; assay type: functional, cell-based
Method in brief: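 LNCaP cells grown in RPMI 1640 with 10% FCS, then treated with 20 µg/ml doxorubicin (water stock) for 24 h or left untreated. Lysates run on 12.5% SDS-PAGE and probed for full-length and cleaved caspase 3.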

HCT-116 [1] = test: Cytotoxicity against human HCT116 cells expressing p53 assessed as reduction in cell viability after 24 hrs by MTT assay; assay type: functional, cell-based
Method in brief: (§1)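 p53-positive HCT116 cells kept in McCoy's 5A with 10% FCS at 37 °C and 5% CO2. Seeded at 1 x 10^4 per well and incubated overnight. Treated at 12.5–200 µM, DMSO-dissolved, for 8, 24 or 48 h, with 0.05% DMSO control. MTT (5 mg/ml) added for the final 1 h at 37 °C. Formazan dissolved in SDS/DMSO/acetic acid and absorbance read at 595 nm. Means ± SD, n = 3.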

HCT-116 [2] = test: Cytotoxicity against human HCT116 cells expressing p53 assessed as reduction in cell viability at 25 uM after 24 hrs by MTT assay; assay type: functional; method in brief: as §1
HCT-116 [3] = test: Cytotoxicity against human HCT116 cells expressing p53 assessed as reduction in cell viability at 50 uM after 24 hrs by MTT assay; assay type: functional; method in brief: as §1
HCT-116 [4] = test: Cytotoxicity against human HCT116 cells expressing p53 assessed as reduction in cell viability at 100 to 200 uM after 24 hrs by MTT assay; assay type: functional, cell-based; method in brief: as §1
HCT-116 [5] = test: Cytotoxicity against human HCT116 cells expressing p53 assessed as reduction in cell viability at 50 uM by MTT assay; assay type: functional, cell-based; details: TDE = time-dependent effect; method in brief: as §1
HCT-116 [6] = test: Cytotoxicity against human HCT116 cells expressing p53 assessed as cell viability at 50 uM after 48 hrs by MTT assay; assay type: functional; details: HCT-116, 48 h, read-out: Activity; method in brief: as §1
HCT-116 [7] = test: Induction of apoptosis in human HCT116 cells assessed as PARP cleavage at 50 uM from 24 to 72 hrs by Western blotting; assay type: functional, cell-based
Method in brief: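 HCT116 cells exposed to 50 µM for 24, 48 and 72 h, with 0.05% DMSO control. RIPA lysates (75 µg) run on 7.5% SDS-PAGE and transferred to PVDF. Anti-PARP blot, with nucleolin as loading control. Cleavage read as the 116 kDa band converting to 89 kDa.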

HCT-116 [8] = test: Induction of apoptosis in human HCT116 cells assessed as increase in gammaH2AX level at 50 uM from 24 to 72 hrs by Western blotting; assay type: functional, cell-based
HCT-116 [9] = test: Cytotoxicity against human HCT116 cells expressing p53 assessed as reduction in cell viability at 50 uM from 24 to 48 hrs by MTT assay; assay type: functional, cell-based; method in brief: as §1
HCT-116 [10] = test: Induction of apoptosis in human HCT116 cells assessed as PARP cleavage at 50 uM from 24 to 48 hrs by Western blotting; assay type: functional, cell-based
Method in brief: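 HCT116 cells (McCoy's 5A, 10% FCS, 37 °C, 5% CO2) exposed to 50 µM compound (DMSO stock; 0.05% DMSO control) for 24, 48 and 72 h. Total extract in RIPA buffer with protease inhibitors, 75 µg protein run on 7.5% SDS-PAGE, blotted to PVDF. Anti-PARP 1:1000 overnight at 4 °C. 116 kDa full-length and 89 kDa cleaved bands scored. Nucleolin as loading control.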

HCT-116 [11] = test: Induction of apoptosis in human HCT116 cells assessed as increase in p53 level at 50 uM from 8 to 48 hrs by Western blotting; assay type: functional, cell-based
Method in brief: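 HCT116 cells exposed to 50 µM for 8, 24 and 48 h, with 0.05% DMSO control. Lysates run on SDS-PAGE and blotted with anti-p53 (DO-1) at 1:1000 for 1 h at room temperature. GAPDH used as loading control.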

[12] = biological target: T1, M-phase inducer phosphatase 3 (Homo sapiens) (UniProt P30307); test: Inhibition of recombinant human GST-tagged cdc25C phosphatase activity using 3-O-methyl fluorescein phosphate at 100 uM
T1 sequence (whole entry): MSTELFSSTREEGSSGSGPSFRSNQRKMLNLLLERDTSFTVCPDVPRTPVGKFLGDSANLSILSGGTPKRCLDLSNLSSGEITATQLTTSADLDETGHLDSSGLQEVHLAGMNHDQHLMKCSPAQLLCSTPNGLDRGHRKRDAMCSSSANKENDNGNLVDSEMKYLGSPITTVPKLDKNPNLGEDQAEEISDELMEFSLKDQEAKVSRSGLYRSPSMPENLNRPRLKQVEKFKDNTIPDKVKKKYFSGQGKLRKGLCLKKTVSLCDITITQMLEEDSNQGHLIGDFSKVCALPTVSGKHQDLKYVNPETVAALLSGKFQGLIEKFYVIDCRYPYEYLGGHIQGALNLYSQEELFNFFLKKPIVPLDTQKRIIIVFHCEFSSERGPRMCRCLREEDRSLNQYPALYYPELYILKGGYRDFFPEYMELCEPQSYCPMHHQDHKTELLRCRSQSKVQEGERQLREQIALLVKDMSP
Method in brief: (§2)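 Test concentration 100 µM. Fluorescence (ex 475 / em 510 nm) read every 20 min for 2 h at 30 °C. Residual activity expressed relative to DMSO set at 100%.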

[13] = biological target: T2, M-phase inducer phosphatase 1 (Homo sapiens) (UniProt P30304); test: Inhibition of recombinant human GST-tagged cdc25A phosphatase activity using 3-O-methyl fluorescein phosphate at 100 uM; method in brief: as §2
T2 sequence (whole entry): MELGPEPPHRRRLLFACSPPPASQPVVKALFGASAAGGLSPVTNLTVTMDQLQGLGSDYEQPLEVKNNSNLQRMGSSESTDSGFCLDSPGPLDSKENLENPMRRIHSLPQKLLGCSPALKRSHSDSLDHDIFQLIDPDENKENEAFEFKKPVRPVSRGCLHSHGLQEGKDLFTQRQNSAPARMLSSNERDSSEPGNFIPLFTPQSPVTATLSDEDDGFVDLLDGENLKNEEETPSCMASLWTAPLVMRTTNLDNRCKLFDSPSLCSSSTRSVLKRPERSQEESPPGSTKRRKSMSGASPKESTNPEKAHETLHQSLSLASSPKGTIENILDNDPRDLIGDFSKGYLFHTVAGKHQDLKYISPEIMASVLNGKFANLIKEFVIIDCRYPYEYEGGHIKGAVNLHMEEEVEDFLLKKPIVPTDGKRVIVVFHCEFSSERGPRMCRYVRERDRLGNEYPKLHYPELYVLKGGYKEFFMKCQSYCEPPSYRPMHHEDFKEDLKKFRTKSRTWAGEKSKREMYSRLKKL

HCT-116 [14] = test: Cell cycle arrest in human HCT116 cells assessed as accumulation at G1 phase at 25 uM after 24 hrs using propidium iodide staining by cytofluorometry (reference value: 62.34%); assay type: functional
HCT-116 [15] = test: Cell cycle arrest in human HCT116 cells assessed as accumulation at G1 phase at 50 uM after 24 hrs using propidium iodide staining by cytofluorometry (reference value: 62.34%); assay type: functional
HCT-116 [16] = test: Cell cycle arrest in human HCT116 cells assessed as accumulation at S phase at 25 uM after 24 hrs using propidium iodide staining by cytofluorometry (reference value: 4.91%); assay type: functional
HCT-116 [17] = test: Cell cycle arrest in human HCT116 cells assessed as accumulation at S phase at 50 uM after 24 hrs using propidium iodide staining by cytofluorometry (reference value: 4.91%); assay type: functional
HCT-116 [18] = test: Cell cycle arrest in human HCT116 cells assessed as accumulation at G2/M phase at 25 uM after 24 hrs using propidium iodide staining by cytofluorometry (reference value: 23.45%); assay type: functional
HCT-116 [19] = test: Cell cycle arrest in human HCT116 cells assessed as accumulation at G2/M phase at 50 uM after 24 hrs using propidium iodide staining by cytofluorometry (reference value: 23.45%); assay type: functional
HCT-116 [20] = test: Cell cycle arrest in human HCT116 cells assessed as accumulation at subG1 phase at 25 uM after 24 hrs using propidium iodide staining by cytofluorometry (reference value: 1.8%); assay type: functional
HCT-116 [21] = test: Cell cycle arrest in human HCT116 cells assessed as accumulation at subG1 phase at 50 uM after 24 hrs using propidium iodide staining by cytofluorometry (reference value: 1.8%); assay type: functional
HCT-116 [22] = test: Induction of apoptosis in human HCT116 cells assessed as decrease in bcl-2 level by Western blotting; assay type: functional, cell-based; details: TDE = time-dependent effect
Method in brief: (§3)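 HCT116 cells left untreated or exposed for 0.5–24 h. 50 µg protein separated on 12.5% SDS-PAGE and transferred to PVDF. bcl-2, bax or cytochrome c antibodies applied at 1:1000 overnight at 4 °C, with GAPDH loading control. For cytochrome c, cytosolic extracts were made by snap-freezing PBS-resuspended cells and clearing at 12500×g.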

HCT-116 [23] = test: Induction of apoptosis in human HCT116 cells assessed as increase in bax level by Western blotting; assay type: functional, cell-based; details: TDE = time-dependent effect; method in brief: as §3
HCT-116 [24] = test: Induction of apoptosis in human HCT116 cells assessed as increase in release of cytochrome C into cytosol by Western blotting; assay type: functional, cell-based; method in brief: as §3
HCT-116 [25] = test: Induction of apoptosis in human HCT116 cells assessed as increase in caspase 3/7 activation at 50 uM from 24 to 48 hrs by Western blotting; assay type: functional, cell-based
Method in brief: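 HCT116 cells treated with 0 or 50 µM for 24 and 48 h. Lysed on ice in Tris/MgCl2/NP-40/DTT buffer. Separated on 12.5% SDS-PAGE and probed with caspase 3 antibody for full-length protein and cleavage products. Representative of at least 3 blots.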

HCT-116 [26] = test: Induction of apoptosis in NAC treated human HCT116 cells assessed as PARP cleavage at 50 uM treated 0.5 hrs before NAC challenge measured after 24 to 72 hrs by Western blotting; assay type: functional, cell-based
Method in brief: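 HCT116 cells pretreated with 5 mM NAC (water stock) for 0.5 h, then exposed to 50 µM for 24, 48 and 72 h. Cells lysed in RIPA with protease inhibitors. 75 µg protein run on 7.5% SDS-PAGE and blotted to PVDF. PARP probed at 1:1000 overnight at 4 °C. Nucleolin or GAPDH used as loading control.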

HCT-116 [27] = test: Induction of apoptosis in human HCT116 cells assessed as decrease in cdc25C level at 50 uM by Western blotting; assay type: functional, cell-based; details: TDE = time-dependent effect

In the case of `COc1cccc2c1C(=O)c1c(O)c3c(c(O)c1C2=O)C[C@@](O)(C(=O)CO)C[C@@H]3O[C@H]1C[C@H](N)[C@H](O)[C@H](C)O1`, the Activity (LNCaP) is reported as “Active”.
For `COc1ccc2c(CSSCc3cc(=O)oc4cc(OC)ccc34)cc(=O)oc2c1`, the Activity (HCT-116 [1]) was “Dose-dependent effect”, the Activity (HCT-116 [2]) was 30% and the Activity (HCT-116 [3]) was 50%. The Activity (HCT-116 [4]) was “Active”, the Activity (HCT-116 [5]) was “tde” and the viability at 50 µM (HCT-116 [6]) was 20%. For the same compound, the Activity (HCT-116 [7]) was “Active”, the Activity (HCT-116 [8]) was “Active” and the Activity (HCT-116 [9]) was “Active”. For the same compound, the Activity (HCT-116 [10]) was “Active”, the Activity (HCT-116 [11]) was “Active” and the inhibition [12] was “Active”. For the same compound, the inhibition [13] was “Active”.
In the case of `COc1ccc2c(CSSSCc3cc(=O)oc4cc(OC)ccc34)cc(=O)oc2c1`, the Activity (HCT-116 [1]) is reported as “Dose-dependent effect”, the Activity (HCT-116 [2]) is reported as 22% and the Activity (HCT-116 [3]) is reported as 50%. For the same compound, the Activity (HCT-116 [4]) was “Active”, the Activity (HCT-116 [5]) was “tde” and the viability at 50 µM (HCT-116 [6]) was 20%. The Activity (HCT-116 [14]) was 14.33%, the Activity (HCT-116 [15]) was 13.59% and the Activity (HCT-116 [16]) was 4.61%. The Activity (HCT-116 [17]) was 3.9%, the Activity (HCT-116 [18]) was 66.07% and the Activity (HCT-116 [19]) was 63.19%. The Activity (HCT-116 [20]) was 12.28%, the Activity (HCT-116 [21]) was 10.43% and the Activity (HCT-116 [7]) was “Active”. The Activity (HCT-116 [8]) was “Active”, the Activity (HCT-116 [22]) was “tde” and the Activity (HCT-116 [23]) was “tde”. For the same compound, the Activity (HCT-116 [24]) was “Active”, the Activity (HCT-116 [25]) was “Active” and the Activity (HCT-116 [26]) was “inactive”. For the same compound, the Activity (HCT-116 [11]) was “Active”, the Activity (HCT-116 [27]) was “tde” and the inhibition [12] was “Active”. The inhibition [13] was “Active”.
For `C=CCSSCC=C`, the Activity (HCT-116 [9]) was “Active” and the Activity (HCT-116 [10]) was “Active”.
In the case of `C=CCSSSSCC=C`, the Activity (HCT-116 [9]) is reported as “Active”.
For `COc1cc(N(C)C)cc(CN(C)CCc2ccc([N+](=O)[O-])cc2)c1O`, the inhibition [12] was “Active” and the inhibition [13] was “Active”.
